Our source for the IC50, MFC and MIC values is ChEMBL document CHEMBL1138851, “Synthesis, antifungal activity, and structure-activity relationships of coruscanone A analogues” (J Med Chem, 2006).

The subject of assay [1] is Candida albicans. Put plainly: Antifungal activity against Candida albicans ATCC 90028. It is filed as functional, organism-based. In outline: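 Broth microdilution; samples serially diluted in 20% DMSO/saline, duplicate wells. Inoculum 1.0 × 10⁴ CFU/ml in RPMI 1640/2% dextrose/0.03% glutamine/MOPS, pH 6.0. Incubated 37 °C, 18–24 h; OD630 read before and after incubation. IC50 from percent growth vs concentration; MIC as lowest concentration with no detectable growth; MFC as no growth on agar after plating 5 μl from clear wells.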

The subject of assay [2] is Candida albicans. Put plainly: Antifungal activity against fluconazole-susceptible Candida albicans. The format is functional, organism-based. In a few lines:
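Broth microdilution; samples serially diluted in 20% DMSO/saline, duplicate wells. Incubated 37 °C, 18–24 h; OD630 read before and after incubation. IC50 from percent growth vs concentration; MIC as lowest concentration with no detectable growth; MFC as no growth on agar after plating 5 μl from clear wells.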

Assay [3] relates to Candida albicans. Put plainly: Antifungal activity against fluconazole-resistant Candida albicans. The format is functional, organism-based. In a few lines:
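Broth microdilution (NCCLS-based) against patient isolate #17 (last isolate during fluconazole therapy, azole-resistant); samples serially diluted in 20% DMSO/saline, tested in duplicate. Inoculum 1.0 × 10⁴ CFU/ml in RPMI 1640/2% dextrose/0.03% glutamine/MOPS pH 6.0; 37 °C, 18–24 h; OD630 read before and after. IC50 from % growth versus concentration; MIC = no detectable growth; MFC by subculture onto agar. Means of three independent experiments.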

The test system of assay [4] is Cryptococcus neoformans. Put plainly: Antifungal activity against Cryptococcus neoformans ATCC 90113. It is filed as functional, organism-based. In a few lines:
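Serial dilutions in 20% DMSO/saline, tested in duplicate. Inoculum 1.0 × 10⁵ CFU/ml in Sabouraud dextrose broth. Incubated 30 °C, 72 h; OD630 read before and after incubation. IC50 from percent growth vs concentration; MIC as lowest concentration with no detectable growth; MFC as no growth on agar after plating 5 μl from clear wells.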

For assay [5], the system named is Aspergillus fumigatus. Put plainly: Antifungal activity against Aspergillus fumigatus ATCC 90906. The format is functional, organism-based.
The subject of assay [6] is Vero. Put plainly: Cytotoxicity against Vero cells by neutral red method. It is filed as cell-based. As to conditions: Chlorocebus sabaeus. In outline: (§1)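 Neutral red assay on ATCC-sourced Vero (African green monkey kidney […]) and LLC-PK1 (pig kidney epithelial) cells. Top test concentration 10 μg/mL. Values are means of three independent experiments.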
Assay [7] concerns LLC-PK1. Put plainly: Cytotoxicity against LLC-PK1 cells by neutral red method. It is filed as cell-based. As to conditions: Sus scrofa. In a few lines:
as §1

≈ marks a conversion by molar mass, not a printed value.

By IC50 is commonly meant the point on the concentration scale where inhibition reaches its midpoint. Low readings indicate greater potency in that assay, high ones weaker potency in that assay. A word on the MFC: it is the smallest concentration meeting the test's criterion for killing the fungus. The low end stands for greater fungicidal potency, the high end for weaker fungicidal potency. As a reminder, the MIC is the lowest concentration found to suppress growth. Lower therefore signals a more susceptible organism. For the compound `COC(/C=C/c1ccccc1)=C1\C(=O)C=C(c2ccccc2)C1=O`, the IC50 was over 20 µg/mL in assay [1]; 20 µg/mL (≈ 63.2 µM) in assay [2]; 18 µg/mL (≈ 56.9 µM) in assay [3]; over 20 µg/mL in assay [4]; over 20 µg/mL in assay [5]; over 10 µg/mL in assay [6]. Besides, it took 5.1 µg/mL (≈ 16.1 µM) to reach half-maximal inhibition in assay [7] (IC50). Moreover, the MFC in assay [1], in assay [2], in assay [4] and in assay [5] was over 20 µg/mL throughout. The minimum inhibitory concentration (MIC) in assay [1], in assay [2], in assay [4] and in assay [5] was over 20 µg/mL throughout.
For `COC(/C=C/c1ccc(Cl)cc1)=C1\C(=O)C=C(C)C1=O`, the half-inhibitory concentration (IC50) stood at 1.39 µg/mL (≈ 4.81 µM) in assay [1]; 0.64 µg/mL (≈ 2.22 µM) in assay [2]; 0.86 µg/mL (≈ 2.98 µM) in assay [3]; 2.23 µg/mL (≈ 7.72 µM) in assay [4]; 20 µg/mL (≈ 69.3 µM) in assay [5]; 5.5 µg/mL (≈ 19 µM) in assay [6]. In assay [7], this compound registered an IC50 of 3.1 µg/mL (≈ 10.7 µM). Further, the MFC was 4.17 µg/mL (≈ 14.4 µM) in assay [1]; 2.92 µg/mL (≈ 10.1 µM) in assay [2]; 2.92 µg/mL (≈ 10.1 µM) in assay [3]; 12 µg/mL (≈ 41.6 µM) in assay [4]; over 20 µg/mL in assay [5]. The minimal inhibitory concentration (MIC) in assay [1] was 4.17 µg/mL (≈ 14.4 µM); in assay [2] it was 2.08 µg/mL (≈ 7.2 µM); in assay [3] it was 2.92 µg/mL (≈ 10.1 µM); in assay [4] it was 12 µg/mL (≈ 41.6 µM); in assay [5], over 20 µg/mL.
For `CC1=CC(=O)/C(=C(O)/C=C/c2ccc(Cl)cc2)C1=O`, the half-maximal inhibitory concentration (IC50) in assay [1] is 13 µg/mL (≈ 47.3 µM); in assay [2] it was 10 µg/mL (≈ 36.4 µM); in assay [3], 13 µg/mL (≈ 47.3 µM); in assay [4], over 20 µg/mL; in assay [5], over 20 µg/mL; in assay [6], over 10 µg/mL. The compound further displayed an IC50 in assay [7] of 6 µg/mL (≈ 21.8 µM). The MFC in assay [1], in assay [2], in assay [4] and in assay [5] was over 20 µg/mL in each case. Moreover, the MIC in assay [1], in assay [2], in assay [4] and in assay [5] was over 20 µg/mL each time.
For `C[C@@H]1[C@H](O)[C@@H](C)/C=C/C=C/C=C/C=C/C=C/C=C/C=C/[C@H](O[C@@H]2O[C@H](C)[C@@H](O)[C@H](N)[C@@H]2O)C[C@@H]2O[C@](O)(C[C@@H](O)C[C@@H](O)[C@H](O)CC[C@@H](O)C[C@@H](O)CC(=O)O[C@H]1C)C[C@H](O)[C@H]2C(=O)O` [AMPHOTERICIN B], the IC50 is 0.15 µg/mL (≈ 0.162 µM) in assay [1]; 0.12 µg/mL (≈ 0.13 µM) in assay [2]; 0.17 µg/mL (≈ 0.184 µM) in assay [3]; 0.41 µg/mL (≈ 0.444 µM) in assay [4]; 0.73 µg/mL (≈ 0.79 µM) in assay [5]; 7 µg/mL (≈ 7.58 µM) in assay [6]. Moreover, inhibition in assay [7] was half-maximal at 2.4 µg/mL (≈ 2.6 µM) (IC50). For the same compound, the figures for the MFC in assay [1], in assay [3] and in assay [4] were 1.04 µg/mL (≈ 1.13 µM), 0.83 µg/mL (≈ 0.898 µM) and 1.67 µg/mL (≈ 1.81 µM), respectively. For the same compound, the minimum inhibitory concentration (MIC) in assay [1] turned out to be 0.63 µg/mL (≈ 0.682 µM); in assay [2], 0.52 µg/mL (≈ 0.563 µM); in assay [3], 0.63 µg/mL (≈ 0.682 µM).
For the compound `COC(/C=C/c1ccccc1)=C1\C(=O)C=C(C)C1=O` [CORUSCANONE A], the concentration for half-maximal inhibition (IC50) in assay [1] was 0.8 µg/mL (≈ 3.15 µM); in assay [2], 0.47 µg/mL (≈ 1.85 µM); in assay [3], 0.68 µg/mL (≈ 2.67 µM); in assay [4], 2.04 µg/mL (≈ 8.02 µM); in assay [5], 19 µg/mL (≈ 74.7 µM); in assay [6], 4.9 µg/mL (≈ 19.3 µM). This compound also came in with a half-inhibitory concentration (IC50) in assay [7] of 3.4 µg/mL (≈ 13.4 µM). The MFC was 2.08 µg/mL (≈ 8.18 µM) in assay [1]; 1.25 µg/mL (≈ 4.92 µM) in assay [2]; 2.08 µg/mL (≈ 8.18 µM) in assay [3]; 8.33 µg/mL (≈ 32.8 µM) in assay [4]; over 20 µg/mL in assay [5]. In addition, the MIC in assay [1] is 2.08 µg/mL (≈ 8.18 µM); in assay [2] it was 1.25 µg/mL (≈ 4.92 µM); in assay [3], 2.08 µg/mL (≈ 8.18 µM); in assay [4], 8.33 µg/mL (≈ 32.8 µM); in assay [5] it was over 20 µg/mL.
Take `OC(Cn1cncn1)(Cn1cncn1)c1ccc(F)cc1F` [FLUCONAZOLE]: the 50% inhibitory concentration (IC50) in assay [1] is 0.22 µg/mL (≈ 0.718 µM); in assay [2], 0.24 µg/mL (≈ 0.784 µM); in assay [3] it was 118 µg/mL (≈ 385 µM); in assay [4], 5.65 µg/mL (≈ 18.4 µM); in assay [5] it was over 200 µg/mL; in assay [6], over 10 µg/mL. This compound came in with an IC50 in assay [7] of over 10 µg/mL. Further, the MFC in assay [1], in assay [2], in assay [3], in assay [4] and in assay [5] was over 200 µg/mL throughout. Besides, the MIC in assay [1] was 0.45 µg/mL (≈ 1.47 µM); in assay [2] it was 0.45 µg/mL (≈ 1.47 µM); in assay [3], over 200 µg/mL; in assay [4], 37 µg/mL (≈ 121 µM); in assay [5] it was over 200 µg/mL.
